For 13 compounds, IC50 and Activity results are on record in ChEMBL document CHEMBL1151809, “Prenylated and benzylated flavonoids from the fruits of Cudrania tricuspidata” (J Nat Prod, 2009).

Data set [1] concerns RAW264.7. As to the kind of experiment: Inhibition of LPS-induced nitric oxide production in mouse RAW264.7 cells by Griess assay. The format is functional, cell-based. The gist of the method:
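LPS-stimulated RAW 264.7 cells; NO output measured as nitrite in culture supernatant by Griess reagent. IC50 derived, reported as mean ± SD from three separate experiments. Aminoguanidine run as positive control.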

Data set [2] concerns RAW264.7. As to the kind of experiment: Cytotoxicity against mouse RAW264.7 cells by CCK-8 assay. The format is cell-based. The gist of the method:
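Viability read by CCK-8 on the cells remaining after the Griess nitrite assay of the LPS-stimulated RAW 264.7 cultures.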

On to `N=C(N)NN` [PIMAGEDINE], for which the IC50 in data set [1] amounted to 28 µM.

In data set [1], `C=C(C)C(O)Cc1c(O)c(CC=C(C)C)c2occ(-c3ccc(O)cc3)c(=O)c2c1O` (stereo not given) [ISOERYSENEGALENSEIN E] registered an IC50 of 12.7 µM. In addition, the Activity entry in data set [2] is given as “Non-toxic”. Regarding `C=C(C)C(O)Cc1c(O)c(CC=C(C)C)c(O)c2c(=O)c(-c3ccc(O)cc3)coc12` (stereo not given) [ERYSENEGALENSEIN E], half-maximal inhibition in data set [1] (IC50) required 18.4 µM. Also, in data set [2], the Activity entry is “Non-toxic”. Taken in the same sequence, the figures for `O=C1c2c(O)cc(O)c(Cc3ccc(O)cc3)c2O[C@H](c2ccc(O)cc2)[C@H]1O` were more than 50 µM and “Non-toxic”. Taken in the same sequence, the figures for `CC(C)=CCc1c(O)c(CC=C(C)C)c2occ(-c3ccc(O)cc3)c(=O)c2c1O` were 19.2 µM and “Non-toxic”. On to `CC(C)=CCc1c2oc(C(C)(C)O)cc2c(O)c2c(=O)c(-c3ccc(O)cc3)coc12`, for which the half-inhibitory concentration (IC50) in data set [1] is 12.1 µM. Besides, in data set [2], the Activity result is “Non-toxic”.

Regarding `O=C1c2c(cc(O)c(Cc3ccc(O)cc3)c2O)O[C@H](c2ccc(O)cc2)[C@H]1O` [GERICUDRANIN E], the IC50 in data set [1] was determined as 41.8 µM. Further, in data set [2], the Activity result is recorded as “Non-toxic”. Taken in the same sequence, the figures for `C=C(C)C(O)Cc1c(O)cc2occ(-c3ccc(OC)cc3)c(=O)c2c1O` (stereo not given) were more than 50 µM and “Non-toxic”. In the case of `COc1ccc(-c2coc3cc4c(c(O)c3c2=O)C=CC(C)(C)O4)cc1O`, the IC50 in data set [1] was more than 50 µM. The Activity entry in data set [2] is on record as “Non-toxic”. Turning to `O=c1c(-c2ccc(O)c(O)c2)coc2cc(O)cc(O)c12` [OROBOL], the midpoint of inhibition in data set [1], the IC50, lay at 18.7 µM. In addition, the Activity entry in data set [2] is listed as “Non-toxic”. The matching figures for `O=C1c2c(O)c(Cc3ccc(O)cc3)c(O)c(Cc3ccc(O)cc3)c2O[C@H](c2ccc(O)cc2)[C@H]1O` [GERICUDRANIN D]: more than 50 µM and “Non-toxic”.

Take `CO[C@@H]1c2c(c(CC=C(C)C)c(O)c3c(=O)c(-c4ccc(O)cc4)coc23)O[C@H]1C(C)(C)O`: it took 11.8 µM to reach half-maximal inhibition in data set [1] (IC50). Further, in data set [2], the Activity result is given as “Non-toxic”.

As to `CC(C)=CCc1c2c(c3occ(-c4ccc(O)cc4)c(=O)c3c1O)CC(C(C)(C)O)O2` (stereo not given) [SENEGALENSIN], the IC50 in data set [1] stood at 13.1 µM. Moreover, the Activity entry in data set [2] was “Non-toxic”.
